Series [1] relates to Macrophage. The series can be described thus: Increase in PPAR-gamma mRNA transcript level in human macrophages at 10 uM by quantitative PCR analysis. In kind it is functional, cell-based.
In series [2] the target is T1, Peroxisome proliferator-activated receptor gamma (Mus musculus) (UniProt P37238).
T1 sequence (whole entry): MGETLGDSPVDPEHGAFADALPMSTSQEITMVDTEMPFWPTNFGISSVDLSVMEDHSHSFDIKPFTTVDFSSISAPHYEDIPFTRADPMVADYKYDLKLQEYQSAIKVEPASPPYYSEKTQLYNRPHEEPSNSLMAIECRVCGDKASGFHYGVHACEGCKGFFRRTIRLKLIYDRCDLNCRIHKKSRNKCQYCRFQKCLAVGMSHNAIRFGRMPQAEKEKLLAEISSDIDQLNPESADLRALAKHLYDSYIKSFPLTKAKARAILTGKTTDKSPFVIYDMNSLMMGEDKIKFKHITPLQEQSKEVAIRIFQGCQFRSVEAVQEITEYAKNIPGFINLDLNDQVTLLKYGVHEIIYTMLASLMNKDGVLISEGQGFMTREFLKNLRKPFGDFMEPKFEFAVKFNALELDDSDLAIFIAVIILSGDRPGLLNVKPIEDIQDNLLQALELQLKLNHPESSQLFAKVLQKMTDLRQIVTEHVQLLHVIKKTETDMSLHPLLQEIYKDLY
The series can be described thus: Induction of PPAR-gamma promoter activity in LPS-stimulated mouse CMT93 cells at 10 uM preincubated for 30 mins before LPS-challenge measured after 6 hrs post challenge by luciferase reporter gene assay. In kind it is cell-based. The gist of the method:
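CMT-93 cells (1×10⁵/well) were transfected with an NF-κB or PPRE luciferase reporter plus CMV-β-Gal. At 24 h they were treated with compound for 30 min, then with 100 ng/mL LPS for 6 h. Cells were lysed in Tris/EDTA/DTT/Triton buffer and supernatant luciferase was read by luminometer. Results are fold over untreated cells.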

Series [3] can be described thus: Antiinflammatory activity in human macrophages assessed as inhibition of LPS-induced IL8 release at 1 uM preincubated for 30 mins before LPS-challenge measured after 24 hrs post challenge by ELISA (reference value: 7.86 +/-0.17 ng/ml). It counts as functional, Macrophage. The gist of the method:
(§1)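 Human blood PBMC-derived macrophages were used after 10 days of culture. Purity >95% (esterase, CD14, morphology). Cells were pretreated 30 min at 37 °C with compound, then given 100 ng/mL LPS (S. enteritidis) for 24 h. TNFα, IL-1β and IL-8 in conditioned medium were measured by ELISA. Working solutions were endotoxin-tested by LAL (<3 pg/mL).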

Series [4] is described as follows: Antiinflammatory activity in human macrophages assessed as inhibition of LPS-induced IL8 release at 10 '-2 uM preincubated for 30 mins before LPS-challenge measured after 24 hrs post challenge by ELISA (reference value: 7.86 +/-0.17 ng/ml). In kind it is functional, Macrophage. The gist of the method:
as §1

For series [5], the system named is Macrophage. The series can be described thus: Antiinflammatory activity in human macrophages assessed as inhibition of LPS-induced IL-8 release at 10 uM preincubated for 30 mins before LPS-challenge measured after 24 hrs post challenge by ELISA. In kind it is functional, cell-based. The gist of the method: as §1
Series [6] can be described thus: Antiinflammatory activity in human macrophages assessed as inhibition of LPS-induced IL8 release at 10 '-3 uM preincubated for 30 mins before LPS-challenge measured after 24 hrs post challenge by ELISA (reference value: 7.86 +/-0.17 ng/ml). It counts as functional, Macrophage. The gist of the method:
as §1

A short description of series [7]: Antiinflammatory activity in human macrophages assessed as inhibition of LPS-induced IL8 release at 10 uM preincubated for 30 mins before LPS-challenge measured after 24 hrs post challenge by ELISA (reference value: 7.86 +/-0.17 ng/ml). In kind it is functional, Macrophage. The gist of the method: as §1
A short description of series [8]: Antiinflammatory activity in human macrophages assessed as inhibition of LPS-induced IL8 release at 100 uM preincubated for 30 mins before LPS-challenge measured after 24 hrs post challenge by ELISA (reference value: 7.86 +/-0.17 ng/ml). In kind it is functional, Macrophage. The gist of the method:
as §1

A short description of series [9]: Antiinflammatory activity in human macrophages assessed as inhibition of LPS-induced TNFalpha release at 5 uM preincubated for 30 mins before LPS-challenge measured after 24 hrs post challenge by ELISA (reference value: 1682 +/-190 ng/ml). In kind it is functional, Macrophage. The gist of the method: as §1
Series [10] in a line: Antiinflammatory activity in human macrophages assessed as inhibition of LPS-induced TNFalpha release at 10 '-3 uM preincubated for 30 mins before LPS-challenge measured after 24 hrs post challenge by ELISA (reference value: 1682 +/-190 ng/ml). In kind it is functional, Macrophage. The gist of the method: as §1
The nature of series [11]: Antiinflammatory activity in human macrophages assessed as inhibition of LPS-induced TNFalpha release at 10 uM preincubated for 30 mins before LPS-challenge measured after 24 hrs post challenge by ELISA (reference value: 1682 +/-190 ng/ml). In kind it is functional, Macrophage. The gist of the method: as §1
The nature of series [12]: Antiinflammatory activity in human macrophages assessed as inhibition of LPS-induced TNFalpha release at 10 '-2 uM preincubated for 30 mins before LPS-challenge measured after 24 hrs post challenge by ELISA (reference value: 1682 +/-190 ng/ml). It counts as functional, Macrophage. The gist of the method:
as §1

Series [13] is described as follows: Antiinflammatory activity in human macrophages assessed as inhibition of LPS-induced IL8 release at 5 uM preincubated for 30 mins before LPS-challenge measured after 24 hrs post challenge by ELISA (reference value: 7.86 +/-0.17 ng/ml). In kind it is functional, Macrophage. The gist of the method:
as §1

Series [14] in a line: Antiinflammatory activity in human macrophages assessed as inhibition of LPS-induced TNFalpha release at 1 uM preincubated for 30 mins before LPS-challenge measured after 24 hrs post challenge by ELISA (reference value: 1682 +/-190 ng/ml). It counts as functional, Macrophage. The gist of the method: as §1
For series [15], the system named is Macrophage. The series can be described thus: Antiinflammatory activity in human macrophages assessed as inhibition of LPS-induced IL-1beta release at 10 uM preincubated for 30 mins before LPS-challenge measured after 24 hrs post challenge by ELISA. It counts as functional, cell-based. The gist of the method:
as §1

Series [16] is described as follows: Antiinflammatory activity in human macrophages assessed as inhibition of LPS-induced TNFalpha release at 100 uM preincubated for 30 mins before LPS-challenge measured after 24 hrs post challenge by ELISA (reference value: 1682 +/-190 ng/ml). In kind it is functional, Macrophage. The gist of the method:
as §1

Series [17] concerns Macrophage. The series can be described thus: Antiinflammatory activity in human macrophages assessed as inhibition of LPS-induced TNFalpha release at 10 uM preincubated for 30 mins before LPS-challenge measured after 24 hrs post challenge by ELISA. In kind it is functional, cell-based. The gist of the method:
as §1

Series [18] in a line: Cytotoxicity against human macrophages up to 100 uM after 72 hrs by MTT assay. In kind it is cell-based. The note with it: macrophage.
Series [19] in a line: Cytotoxicity against human macrophages at 10 '5 uM after 72 hrs by MTT assay. It counts as cell-based. The note with it: macrophage.
A short description of series [20]: Cytotoxicity against human macrophages at 10 '4 uM after 72 hrs by MTT assay. The note with it: macrophage. It counts as cell-based.
Series [21] relates to Mus musculus. Put plainly: Antiinflammatory activity in DSS-induced C57Bl/6 mouse colitis model assessed as inhibition IL-1beta level in colonic homogenate at 400 mg/kg/day administered intragastrically for 7 days. In kind it is functional, organism-based. The gist of the method: (§2)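 Male C57Bl/6J mice, 8–10 per group, dosed intragastrically daily for 7 days at 400 mg/kg/day (vehicle 100 µL). From day 2, drinking water carried 3.5% w/vol DSS. Killed 5 days after colitis induction. Full-thickness proximal colon homogenised for MPO activity and IL-1β protein.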

Series [22] relates to Mus musculus. The series can be described thus: Antiinflammatory activity in DSS-induced C57Bl/6 mouse colitis model assessed as inhibition MPO activity in colonic homogenate at 400 mg/kg/day administered intragastrically for 7 days. In kind it is functional. The gist of the method: as §2
Series [23] concerns Macrophage. The series can be described thus: Increase in PPAR-gamma mRNA transcript level in human macrophages at 30 mM by quantitative PCR analysis. In kind it is functional, cell-based.

Each structure is given as a SMILES string. Activity calls are given as the source filed them. No cut-off for these calls is given here.

Results on ten molecules are retold here after ChEMBL document CHEMBL2331391, “Peroxisome proliferator-activated receptor-γ mediates the anti-inflammatory effect of 3-hydroxy-4-pyridinecarboxylic acid derivatives: synthesis and biological evaluation” (Eur J Med Chem, 2013).

As to `CN(CCOc1ccc(CC2SC(=O)NC2=O)cc1)c1ccccn1` (centres undefined), the result in [1] and in [2] was Active.
Turning to `Cc1c(O)c(C(=O)O)cc[n+]1C.[Cl-]`, the Activity came to 7.04 ng/mL in series [3]; 7.23 ng/mL in series [4]; 7.45 ng/mL in series [6]; 6.4 ng/mL in series [7]; 4.03 ng/mL in series [8]; 1394 ng/mL in series [9]. For the same molecule, the Activity in series [10] was 1626 ng/mL; in series [11], 1404 ng/mL; in series [12], 1418 ng/mL; in [13], 7.34 ng/mL; in [14], 1368 ng/mL; in series [16] it was 901 ng/mL. Moreover, the inhibition result in [5], in [15] and in series [17] was “Active” throughout.
Consider `O=C(O)c1ccnc(CO)c1O`, for which the inhibition entry in series [5], in [15] and in [17] was “inactive” in each case. In addition, the Activity entry was “Non-toxic” in series [18], “Toxic” in [19] and “Toxic” in [20].
Take `Cc1nccc(C(=O)O)c1O`: the inhibition entry in series [5], in series [15] and in [17] was “inactive” each time. Moreover, the values for the Activity entry in series [18], in series [19] and in series [20] were “Non-toxic”, “Toxic” and “Toxic”, respectively.
Consider `Cc1cc(C(=O)O)c(O)c(CO)n1`, for which the inhibition entry in [5] and in series [15] was “Active” each time.
As for `O=C(O)c1ccncc1O`, the inhibition result in [5], in series [15] and in [17] was “inactive” in each case. Moreover, the Activity result is listed as “Non-toxic” in series [18], “Toxic” in series [19] and “Toxic” in series [20].
Consider `Nc1ccc(O)c(C(=O)O)c1`, for which the inhibition result in series [21] was “inactive”. Moreover, in series [22], the inhibition result is “Active”. Also, in [23], the result was Active.
For `O=C(O)c1ccccc1O`, the inhibition entry in [5], in [15] and in [17] was “Active” throughout.
Regarding `CCc1nccc(C(=O)O)c1O`, the inhibition entry in series [5], in series [15] and in series [17] was “inactive” throughout.
Regarding `CC(=O)Oc1ccccc1C(=O)O`, the inhibition entry in series [5], in series [15] and in series [17] was “Active” each time.
